Experimental data as given in article PMC10203381 (Plant Communications, 2022).

Assays:
EcDXS = target: T1, EcDXS (Escherichia coli, UniProt P77488); assay type: cell-based
T1 sequence (P77488 1-620): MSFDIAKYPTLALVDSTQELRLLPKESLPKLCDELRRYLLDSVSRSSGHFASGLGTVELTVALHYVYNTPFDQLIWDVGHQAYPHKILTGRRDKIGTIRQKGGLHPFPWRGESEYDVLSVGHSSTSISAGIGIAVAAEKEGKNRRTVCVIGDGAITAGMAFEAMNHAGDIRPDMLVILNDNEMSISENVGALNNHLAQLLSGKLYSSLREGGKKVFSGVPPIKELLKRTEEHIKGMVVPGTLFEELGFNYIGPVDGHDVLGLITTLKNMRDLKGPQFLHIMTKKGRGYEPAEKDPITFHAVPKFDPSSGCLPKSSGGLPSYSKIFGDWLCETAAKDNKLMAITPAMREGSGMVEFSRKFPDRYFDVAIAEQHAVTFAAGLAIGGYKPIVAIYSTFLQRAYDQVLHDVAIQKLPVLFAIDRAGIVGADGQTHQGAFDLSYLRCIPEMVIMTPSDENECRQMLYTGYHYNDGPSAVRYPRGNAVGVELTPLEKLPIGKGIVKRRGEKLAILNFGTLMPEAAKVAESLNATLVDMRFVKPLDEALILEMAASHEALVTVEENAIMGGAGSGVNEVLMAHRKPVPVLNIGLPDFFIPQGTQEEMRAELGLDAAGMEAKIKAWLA

SlDXS1 [1] = target: T2, SlDXS1 (Solanum lycopersicum, UniProt Q9XH50); assay type: cell-based
T2 sequence (Q9XH50 58-719): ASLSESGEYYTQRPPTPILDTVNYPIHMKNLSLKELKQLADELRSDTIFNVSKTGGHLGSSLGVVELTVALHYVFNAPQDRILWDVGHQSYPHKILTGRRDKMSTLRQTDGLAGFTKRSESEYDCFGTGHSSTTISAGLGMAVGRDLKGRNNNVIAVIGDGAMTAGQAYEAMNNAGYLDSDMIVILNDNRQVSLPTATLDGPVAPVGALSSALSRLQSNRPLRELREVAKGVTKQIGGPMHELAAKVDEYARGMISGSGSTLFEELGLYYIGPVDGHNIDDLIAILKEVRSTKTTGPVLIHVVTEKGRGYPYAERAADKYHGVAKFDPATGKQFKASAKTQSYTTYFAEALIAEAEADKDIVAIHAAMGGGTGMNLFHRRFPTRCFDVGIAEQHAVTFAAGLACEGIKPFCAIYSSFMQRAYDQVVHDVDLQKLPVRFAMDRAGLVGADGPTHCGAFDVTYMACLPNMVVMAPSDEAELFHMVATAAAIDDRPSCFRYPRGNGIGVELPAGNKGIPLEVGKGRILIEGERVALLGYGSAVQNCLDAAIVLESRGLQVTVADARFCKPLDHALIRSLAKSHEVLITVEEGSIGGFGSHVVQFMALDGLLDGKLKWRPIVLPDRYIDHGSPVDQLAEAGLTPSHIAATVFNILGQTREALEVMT

[2] = tested on: E. coli EcAB4-10 cells (EcDXS activity)
SlDXS1 [3] = target: T2, SlDXS1; assay: Isothermal titration calorimetry; assay type: binding
N. benthamiana leaves = assay: Leaf bleaching after infiltration with inhibitors; assay type: in vivo, Nicotiana benthamiana; conditions: FSM 200 μM or NF 40 μM in the agroinfiltration mixture; observed at 5 dpi
Procedure, shortened: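 Leaves of 4-week-old plants were agroinfiltrated with an SlDXS1 construct plus an HcPro silencing suppressor (9:1). FSM 200 μM, NF 40 μM or water was included in the infiltration mixture. Bleaching was scored visually at 5 dpi.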

SlDXS1-GFP = assay type: in vivo, Nicotiana benthamiana; conditions: 3 dpi; for number of fluorescent spots (SlDXS1-GFP aggregates) per chloroplast: FSM 200 μM or NF 40 μM, compared with untreated controls
Procedure, shortened: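 Agrobacterium GV3101 carrying SlDXS1-GFP was resuspended to OD600 0.8 in 10 mM MgCl2, 10 mM MES, 150 μM acetosyringone, pH 5.6. It was held 1.5 h at 28°C, then mixed 9:1 with an HcPro silencing-suppressor strain. FSM 200 μM, NF 40 μM or water was added before infiltrating leaves of 4-week-old plants. At 3 dpi, confocal imaging used 488 nm excitation and BP515-525 emission alongside chlorophyll fluorescence. Chloroplast and GFP-dot areas were measured from ≥7 images of different leaves, shown as mean and SD.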

SlDXS1 [4] = assay type: in vivo, Nicotiana benthamiana; conditions: FSM 200 μM or NF 40 μM; 5 dpi; compared with mock-treated controls
Procedure, shortened: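 Agrobacterium GV3101 carrying untagged SlDXS1 at OD600 0.8 in MES/MgCl2/acetosyringone buffer, pH 5.6, was mixed 9:1 with an HcPro strain. FSM 200 μM, NF 40 μM or water was added before infiltrating 4-week-old leaves. At 5 dpi, about 300 mg of frozen tissue was extracted in TKMES with protease inhibitors and Triton, then cleared at 2800 g, 4°C. Samples in non-denaturing loading buffer were run on 7% SDS-PAGE and blotted with anti-DXS 1:500 overnight at 4°C.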

[5] = tested on: MEP pathway intermediates in N. benthamiana leaves; assay type: in vivo, Nicotiana benthamiana; conditions: leaves infiltrated with SlDXS1, FSM 200 μM or NF 40 μM, 5 dpi; for Metabolite concentration DXP: control 7.69; for Metabolite concentration MEP: control 351.35; for Metabolite concentration MEcPP: control 671.68

| Compound | proportion of EcDXS dimers (EcDXS) | ratio of insoluble (aggregated) to soluble EcDXS protein (EcDXS) | proportion of SlDXS1 dimers (SlDXS1 [1]) | ratio of insoluble (aggregated) to soluble SlDXS1 protein (SlDXS1 [1]) | cell growth (OD600) [2] | intracellular DXP levels [2] | intracellular IPP/DMAPP levels [2] | Kd (SlDXS1 [3]) | leaf phenotype (N. benthamiana leaves) | number of fluorescent spots (SlDXS1-GFP aggregates) per chloroplast (SlDXS1-GFP) | dimer-to-monomer ratio of SlDXS1 (SlDXS1 [4]) | Metabolite concentration DXP [5] | Metabolite concentration MEP [5] | Metabolite concentration MEcPP [5] | size of the fluorescent spots (SlDXS1-GFP aggregates) (SlDXS1-GFP; NF 40 μM) |
| --- | --- | --- | --- | --- | --- | --- | --- | --- | --- | --- | --- | --- | --- | --- | --- |
| C[C@@](O)(CCO)CC(=O)O [MVA, mevalonic acid] | proportion of dimers decreased | higher ratio of insoluble (aggregated) to soluble | proportion of dimers decreased | higher ratio of insoluble (aggregated) to soluble | did not show any growth impairment | much lower | markedly increased |  |  |  |  |  |  |  |  |
| Cc1ncc(C[n+]2csc(CCO[P@](=O)(O)OP(=O)(O)O)c2C)c(N)n1 [TPP, thiamine diphosphate] |  |  |  |  |  |  |  | 4.2 ± 0.7 µM |  |  |  |  |  |  |  |
| O=CN(O)CCCP(=O)(O)O [FSM, fosmidomycin] |  |  |  |  |  |  |  |  | bleaching phenotype | higher amounts | increased | 641.99 pg/mg dry weight | 7.67 pg/mg dry weight | 31.03 pg/mg dry weight |  |
| CNc1cnn(-c2cccc(C(F)(F)F)c2)c(=O)c1Cl [NF, norflurazon] |  |  |  |  |  |  |  |  | bleaching phenotype | lower amounts | decreased | 5.73 pg/mg dry weight | 175.33 pg/mg dry weight | 405.61 pg/mg dry weight | larger |
